Laboratory results from publication PMC12297293 (Nature Communications, 2025).
Changes are numbered by the printed parent chain. Where a name gives a salt, the structure may show the parent alone. Read-outs that look alike come from different tables or passages of the source.

Experiments:
human GMPK = target: T1, human GMPK (Homo sapiens, UniProt Q16774); assay: NMR chemical shift perturbation titration; assay type: binding
T1 sequence (Q16774 1-197): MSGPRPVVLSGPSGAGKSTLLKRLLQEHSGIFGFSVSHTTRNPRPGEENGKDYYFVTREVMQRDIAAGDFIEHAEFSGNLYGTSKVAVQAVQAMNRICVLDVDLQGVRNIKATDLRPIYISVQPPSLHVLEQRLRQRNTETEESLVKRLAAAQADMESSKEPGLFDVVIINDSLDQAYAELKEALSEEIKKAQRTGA
Method in brief: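 15N-GMPK was expressed in M9 medium with 0.5 mM IPTG at 16 °C for 20 h, then diluted to 50–100 μM in 20 mM HEPES, 150 mM NaCl, pH 7.5, 10% D2O. 1H-15N HSQC at 298 K, 700 MHz with cryoprobe. Assignments transferred from BMRB 27151; overlapped peaks excluded. Chemical shift perturbations globally fitted to a one-site model with Kd shared across residues.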

human GMPK wild type [1] = target: T2, human GMPK wild type (Homo sapiens, UniProt Q16774); assay: ITC binding of nucleotides to wild-type GMPK
T2 sequence (Q16774 1-197): T1 sequence (Q16774 1-197)
Method in brief: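 ITC at 25 °C with recombinant human GMPK: SUMO-tagged, expressed in E. coli Rosetta (DE3), Ni-purified, tag cut with ULP1, then SEC. Both partners were in 20 mM HEPES pH 7.5 with 150 mM KCl. Cell held 50 μM GMPK; syringe held 1 mM GMP. One 1 μL injection was followed by 19 × 2 μL injections. Triplicate experiments.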

GMPK-ADP mixture = target: T3, GMPK-ADP mixture (Homo sapiens, UniProt Q16774); assay: ITC of GMP into GMPK-ADP mixture; conditions: GMP binding after incubation of ADP
T3 sequence (Q16774 1-197): T1 sequence (Q16774 1-197)
Method in brief: (§1)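 GMP titrated into a preformed nucleotide–enzyme mixture by ITC at 25 °C. Cell held 50 μM recombinant human GMPK premixed with 0.5 mM ADP or ATPγS. Syringe held 2 or 2.5 mM GMP. One 1 μL injection, then 19 × 2 μL. Fitted Kd reported.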

GMPK-ATPγS mixture = target: T4, GMPK-ATPγS mixture (Homo sapiens, UniProt Q16774); assay: ITC of GMP into GMPK-ATPγS mixture; conditions: GMP binding after prior incubation of ATPγS
T4 sequence (Q16774 1-197): T1 sequence (Q16774 1-197)
Method in brief: as §1

GMPK R148A mutant = target: T5, GMPK R148A mutant (Homo sapiens, UniProt Q16774, R148A); assay: ITC binding, GMPK R148A; conditions: R148A vs wild type
T5 sequence (Q16774 1-197 R148A): T1 sequence (Q16774 1-197) with R148A
Method in brief: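 Mutant made by homologous recombination and Sanger-verified, then expressed in E. coli Rosetta (DE3). Purified by Ni column, ULP1 cleavage of the SUMO tag and SEC (20 mM HEPES, 150 mM NaCl, pH 7.5). ITC at 25 °C with 50 μM protein in the cell and 1.25 or 2.5 mM GMP in the syringe. Injections: 1 μL, then 19 × 2 μL.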

human GMPK wild type [2] = target: T2, human GMPK wild type; assay: NADH-dependent enzyme activity assay, wild-type GMPK; assay type: biochemical

For `Nc1ncnc2c1ncn2[C@@H]1O[C@H](CO[P@](=O)(O)O[P@](=O)(O)O[P@@](=O)(O)S)[C@@H](O)[C@H]1O` [ATPγS, reference compound], the Kd (human GMPK) was 0.03 mM.

Compound `Nc1nc2c(ncn2[C@@H]2O[C@H](COP(=O)(O)O)[C@@H](O)[C@H]2O)c(=O)[nH]1` [GMP] has a Kd (human GMPK wild type [1]; GMP binding to GMPK without prior incubation) of 32 µM, a Kd (human GMPK wild type [1]; read-out: Mean Kd, GMP into GMPK, 150 mM KCl, triplicate experiments) of 7.1 µM and a Kd (GMPK-ADP mixture) of 60 µM. The Kd (GMPK-ATPγS mixture) was 170 µM and the “weakening of GMP binding by R148A mutagenesis” value (GMPK R148A mutant) was 1.7 fold.

For `[Cl-].[K+]` [KCl, potassium chloride], the “decrease of kcat at 150 mM relative to 10 mM” value (human GMPK wild type [2]; 150 mM vs 10 mM potassium ions) was 1.5 fold and the “K+ concentration at which the initial reaction rate reached its maximum” value (human GMPK wild type [2]; saturating substrate conditions) was “about 7.5 mM”.

With `O=S(=O)(O)O` [sulfate ions, sulfate ion] the mode of inhibition (human GMPK wild type [2]; Michaelis-Menten curves for ATP under 1, 5 and 10 mM SO4 2-) was “competitive inhibitor of ATP” and the Kd (human GMPK; read-out: Kd from NMR titration, binding to the p-loop region of GMPK) was 5.6 mM.
